Columns and labels:
Adenosine receptor A1 = target: T1, Adenosine receptor A1 (Homo sapiens, UniProt P30542); test: Displacement of [3H]CCPA from human adenosine A1 receptor expressed in CHO cells; assay type: cell-based
T1 sequence (P30542 whole entry): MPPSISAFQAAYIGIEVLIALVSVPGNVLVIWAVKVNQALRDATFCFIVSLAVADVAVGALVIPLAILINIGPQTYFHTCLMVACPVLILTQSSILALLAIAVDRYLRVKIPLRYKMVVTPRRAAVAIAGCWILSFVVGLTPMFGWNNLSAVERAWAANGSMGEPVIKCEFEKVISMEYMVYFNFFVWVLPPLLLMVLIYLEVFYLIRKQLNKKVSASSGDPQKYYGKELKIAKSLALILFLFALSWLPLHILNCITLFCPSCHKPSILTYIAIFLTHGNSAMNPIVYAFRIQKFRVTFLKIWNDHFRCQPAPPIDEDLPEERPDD
Summary of the method: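 Stably transfected CHO cells were homogenised and spun at 1000g to remove nuclei and fragments. Membranes were then pelleted at 100 000g, resuspended in binding buffer, frozen in liquid nitrogen and stored. Radioligand was [³H]CCPA, with nonspecific binding defined by 1 mM theophylline.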

[1] = target: Adenosine receptors; A1 & A3 (Homo sapiens) (UniProt P30542+P0DMS8); test: Selectivity ratio of Ki for human adenosine A1 receptor expressed in CHO cells to Ki for human adenosine A3 receptor expressed in CHO cells; assay type: cell-based
Adenosine receptor A2a = Adenosine receptor A2a (Homo sapiens, UniProt P29274); test: Displacement of [3H]NECA from human adenosine A2A receptor expressed in CHO cells; assay type: cell-based
CHO [2] = test: Selectivity ratio of Ki for human adenosine A1 receptor expressed in CHO cells to Ki for human adenosine A2A receptor expressed in CHO cells; assay type: cell-based
CHO [3] = test: Selectivity ratio of Ki for human adenosine A2A receptor expressed in CHO cells to Ki for human adenosine A3 receptor expressed in CHO cells; assay type: cell-based
Adenosine receptor A3 = target: T2, Adenosine receptor A3 (Homo sapiens, UniProt P0DMS8); test: Displacement of [3H]NECA from human adenosine A3 receptor expressed in CHO cells; assay type: cell-based
T2 sequence (P0DMS8 whole entry): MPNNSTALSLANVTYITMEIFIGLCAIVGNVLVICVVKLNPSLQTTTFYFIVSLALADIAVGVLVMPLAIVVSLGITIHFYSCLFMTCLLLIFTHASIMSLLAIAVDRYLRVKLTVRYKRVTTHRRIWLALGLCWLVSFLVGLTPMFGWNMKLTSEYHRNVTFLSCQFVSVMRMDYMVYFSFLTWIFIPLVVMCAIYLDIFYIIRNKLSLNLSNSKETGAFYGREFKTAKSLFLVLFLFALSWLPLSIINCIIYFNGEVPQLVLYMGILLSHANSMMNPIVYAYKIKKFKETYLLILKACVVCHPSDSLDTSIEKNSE
Summary of the method: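 Radioligand [³H]NECA was used on membranes from stably transfected CHO cells, prepared by a 1000g clearing spin then pelleting at 100 000g. Pellets were resuspended in binding buffer, frozen in liquid nitrogen and stored. Nonspecific binding was defined with 100 μM R-PIA.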

Adenosine receptor A2b = target: T3, Adenosine receptor A2b (Homo sapiens, UniProt P29275); test: Antagonist activity at human adenosine A2B receptor expressed in CHO cells assessed as inhibition of NECA-stimulated adenylyl cyclase activity; assay type: functional, cell-based
T3 sequence (P29275 whole entry): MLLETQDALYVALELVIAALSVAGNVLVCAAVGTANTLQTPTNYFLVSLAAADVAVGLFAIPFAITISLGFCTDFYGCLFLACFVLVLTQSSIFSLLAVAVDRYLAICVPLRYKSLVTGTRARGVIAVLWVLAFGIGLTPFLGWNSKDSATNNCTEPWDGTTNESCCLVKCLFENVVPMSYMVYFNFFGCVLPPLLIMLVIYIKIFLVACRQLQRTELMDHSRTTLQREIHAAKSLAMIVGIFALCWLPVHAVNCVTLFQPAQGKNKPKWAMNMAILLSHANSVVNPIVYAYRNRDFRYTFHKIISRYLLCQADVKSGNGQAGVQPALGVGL
Summary of the method: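 Membranes from stably transfected CHO cells, made with a single high-speed centrifugation of the homogenate. Incubated 20 min with about 150 000 cpm [α-³²P]ATP, in a mixture without EGTA and NaCl. IC50 for concentration-dependent inhibition of NECA-stimulated adenylyl cyclase was fitted with the Hill equation and converted to Ki by Cheng–Prusoff.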

Chain of Adenosine receptor A2a (P29274 whole entry): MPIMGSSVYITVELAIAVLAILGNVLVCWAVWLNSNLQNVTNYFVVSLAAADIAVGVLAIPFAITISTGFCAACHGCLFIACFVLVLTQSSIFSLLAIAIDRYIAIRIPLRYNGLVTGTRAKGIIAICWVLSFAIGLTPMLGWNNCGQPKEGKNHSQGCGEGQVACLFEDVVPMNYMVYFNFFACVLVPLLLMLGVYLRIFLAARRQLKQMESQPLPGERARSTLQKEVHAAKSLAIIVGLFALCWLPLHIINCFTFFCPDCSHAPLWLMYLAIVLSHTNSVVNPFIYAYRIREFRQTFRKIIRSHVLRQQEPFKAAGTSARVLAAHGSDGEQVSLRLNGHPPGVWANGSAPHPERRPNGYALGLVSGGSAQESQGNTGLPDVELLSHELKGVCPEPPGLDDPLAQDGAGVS

Row | Ki (Adenosine receptor A1) [nM] | Ratio Ki [1] | Ki (Adenosine receptor A2a) [nM] | Ki (Adenosine receptor A3) [nM] | Ki (Adenosine receptor A2b) [nM] | Compound | Ratio Ki (CHO [2]) | Ratio Ki (CHO [3])
1 | 315 | 8.14 | 116 | 38.7 | 13300 | CCOC(=O)c1cnc(NCc2ccc(OC)c(OC)c2)n2nc(-c3ccco3)nc12 | 2.71 | 3
2 | 1250 | 21.7 | 142 | 57.6 | 4810 | CCOC(=O)c1cnc(NCc2ccc(OC)cc2)n2nc(-c3ccco3)nc12 | 8.8 | 2.46
3 | 613 | 54.2 | 50.1 | 11.3 | > 10000 | CCCCCNc1ncc(C(=O)OCC)c2nc(-c3ccco3)nn12 | 12.2 | 4.43
4 | 8860 | 5 | 8180 | 1770 | > 10000 | CCOC(=O)c1cnc(N2CCCCC2)n2nc(-c3ccco3)nc12 | 1.08 | 4.62
5 | > 100000 | > 23.7 | 773 | 4220 | > 30000 | O=C(Nc1ncc(C(=O)NCCc2ccccc2)c2nc(-c3ccco3)nn12)NC1CCCCC1 | > 129 | 0.18
6 | 60.7 | 6.38 | 37.4 | 9.52 | 2260 | CCOC(=O)c1cnc(NC2CC2)n2nc(-c3ccco3)nc12 | 1.62 | 3.93
7 | 978 | 236 | 104 | 4.14 | 2450 | CCOC(=O)c1cnc(NC)n2nc(-c3ccco3)nc12 | 9.4 | 25.1
8 | 3790 | 0.21 | 37300 | 17700 | > 10000 | O=C(O)c1cnc(NC2CCCC2)n2nc(-c3ccco3)nc12 | 0.1 | 2.11
9 | 2730 | 3.63 | 1190 | 751 | > 10000 | Cc1ccc(CNc2ncc(C(=O)O)c3nc(-c4ccco4)nn23)cc1 | 2.29 | 1.58
10 | 1110 | 6.73 | 596 | 165 | > 10000 | O=C(O)c1cnc(NC2CC2)n2nc(-c3ccco3)nc12 | 1.86 | 3.61
11 | 432 | 10.5 | 121 | 41.2 | > 10000 | CCOC(=O)c1cnc(NCC2CCCCC2)n2nc(-c3ccco3)nc12 | 3.57 | 2.94
12 | 10400 | 0.39 | 26900 | 26300 | > 10000 | CCCCCNc1ncc(C(=O)O)c2nc(-c3ccco3)nn12 | 0.39 | 1.02
13 | 135 | 0.22 | 15 | 609 | 2030 | CNC(=O)c1cnc(N)n2nc(-c3ccco3)nc12 | 9 | 0.02
14 | 932 | 20.1 | 39.3 | 46.3 | 1970 | CCOC(=O)c1cnc(NCc2ccc(F)cc2)n2nc(-c3ccco3)nc12 | 23.7 | 0.85
15 | 11900 | 24.8 | 3680 | 480 | > 10000 | CCNc1ncc(C(=O)O)c2nc(-c3ccco3)nn12 | 3.23 | 7.67
16 | > 100000 | > 38.6 | 42700 | 2590 | > 30000 | CCOC(=O)c1cnc(NC(=O)Cc2ccccc2)n2nc(-c3ccco3)nc12 | > 2.34 | 16.5
17 | > 100000 | > 1.68 | 24700 | 59400 | > 30000 | O=C(Nc1ncc(C(=O)O)c2nc(-c3ccco3)nn12)NC1CCCCC1 | > 4.05 | 0.42
18 | > 100000 | > 6.29 | 18000 | 15900 | > 30000 | O=C(O)c1cnc(NCc2ccc(C(F)(F)F)cc2)n2nc(-c3ccco3)nc12 | > 5.55 | 1.13
19 | 15600 | 18.7 | 10200 | 836 | > 10000 | CCOC(=O)c1cnc(N2CCCC2)n2nc(-c3ccco3)nc12 | 1.53 | 12.2
20 | 365 | 0.27 | 51.4 | 1350 | > 30000 | O=C(Nc1ccccc1)Nc1ncc(C(=O)NCCc2ccccc2)c2nc(-c3ccco3)nn12 | 7.1 | 0.04
21 | 943 | 2.81 | 385 | 336 | > 30000 | CCOC(=O)c1cnc(NC(c2ccccc2)c2ccccc2)n2nc(-c3ccco3)nc12 | 2.45 | 1.14
22 | 57.1 | 0.41 | 11.1 | 140 | 5320 | Nc1ncc(C(=O)NCCc2ccccc2)c2nc(-c3ccco3)nn12 | 5.14 | 0.08
23 | 4490 | 0.26 | 7660 | 17500 | > 10000 | CC(C)Nc1ncc(C(=O)O)c2nc(-c3ccco3)nn12 | 0.59 | 0.44
24 | 1590 | 4.92 | 209 | 323 | 2040 | CCOC(=O)c1cnc(NCc2ccc(C(F)(F)F)cc2)n2nc(-c3ccco3)nc12 | 7.61 | 0.65
25 | 30100 | 1.06 | > 100000 | 28300 | > 30000 | O=C(O)c1cnc(NCc2ccc(-c3ccccc3)cc2)n2nc(-c3ccco3)nc12 | < 0.3 | > 3.53
26 | 428 | 1.52 | 25.8 | 282 | 2490 | CNC(=O)c1cnc(NCc2ccc(OC)c(OC)c2)n2nc(-c3ccco3)nc12 | 16.6 | 0.09
27 | 5760 | 1.04 | 12400 | 5520 | > 30000 | COc1ccc(CNc2ncc(C(=O)O)c3nc(-c4ccco4)nn23)cc1 | 0.46 | 2.25
28 | 317 | 0.57 | 28.1 | 553 | > 30000 | O=C(Cc1ccccc1)Nc1ncc(C(=O)NCCc2ccccc2)c2nc(-c3ccco3)nn12 | 11.3 | 0.05
29 | 34.4 | 0.98 | 43.4 | 35 | 4620 | CCOC(=O)c1cnc(NC2CCCC2)n2nc(-c3ccco3)nc12 | 0.79 | 1.24
